Test results from ChEMBL document CHEMBL3992505, “Optimization of substituted imidazobenzodiazepines as novel asthma treatments” (Eur J Med Chem, 2017).

What was measured:
Liver [1] = assay: Metabolic stability in human liver microsomes assessed as compound remaining at 10 uM after 1 hr by LC-MS/MS analysis; type: ADME, microsome
How it was run: (§1)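 Compound stability was measured in human or mouse liver microsomes as percent remaining after 1 h. Data came from two independent experiments, each run in triplicate.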

Liver [2] = assay: Metabolic stability in mouse liver microsomes assessed as compound remaining at 10 uM after 1 hr by LC-MS/MS analysis; type: ADME, microsome; how it was run: as §1
[3] = Half life in human liver microsomes at 10 uM by LC-MS/MS analysis; type: ADME, microsome
[4] = (§2) Half life in mouse liver microsomes at 10 uM by LC-MS/MS analysis; type: ADME, microsome; conditions: liver microsomes
[5] = Cytotoxicity in HEK293 cells after 48 hrs by Cell-titer Glo reagent based assay; conditions: human, read-out: LD50
How it was run: (§3)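 Cells (HEK293, HepG2 or BEAS2B) exposed to compounds at a range of concentrations for 48 h; viability read by Cell-Titer Glo luminescence. Normalized to DMSO (negative) and 3-dibutylamino-1-(4-hexyl-phenyl)-propan-1-one at 150 μM final in DMSO (positive).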

[6] = Cytotoxicity in human HepG2 cells after 48 hrs by Cell-titer Glo reagent based assay; conditions: read-out: LD50; how it was run: as §3
[7] = Cytotoxicity in human BEAS2B cells after 48 hrs by Cell-titer Glo reagent based assay; design: species or system BEAS-2B; conditions: read-out: LD50; how it was run: as §3
Mus musculus = assay: Neurotoxicity in Swiss Webster mouse assessed as induction of senorimotor impairment at 40 mg/kg, ip administered 10 mins prior to testing and measured for 3 mins at 10 to 60 mins after drug administration by rotarod method; type: toxicity, organism-based; conditions: in vivo
How it was run: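 Swiss Webster mice, pre-trained at 15 rpm until they held on for 3 min at three consecutive sessions, were given a single i.p. dose of 40 mg/kg in 10% DMSO/40% propylene glycol/50% PBS. Rotarod at 15 rpm for 3 min at 10, 30 and 60 min after dosing. Falls before 3 min scored as fail, with time of fall recorded. N = 10, mean ± SEM. Vehicle and diazepam 5 mg/kg i.p. controls. Mice rested 2–3 days between doses.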

[8] = Solubility of the compound in PBS/1% DMSO at 10 uM; type: physicochemical; conditions: buffer
How it was run: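 Solubility was judged at 10 μM in PBS containing 1% DMSO.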

[9] = Solubility of the compound in 50% PBS/40% propylene glycol/10% DMSO at 10 uM; type: physicochemical; conditions: buffer
Liver [10] = assay: as §2; type: ADME, microsome; conditions: microsomes, 10 µM

| Structure (SMILES) | Stability (Liver [1]) [%] | Stability (Liver [2]) [%] | half-life at 10 µM [3] [h] | half-life at 10 µM [4] [h] | CC50 at 48 h [5] [µM] | CC50 at 48 h [6] [µM] | CC50 at 48 h [7] [µM] | Activity (Mus musculus) | solubility [8] | solubility [9] | t1/2 (Liver [10]) [h] |
| --- | --- | --- | --- | --- | --- | --- | --- | --- | --- | --- | --- |
| COC(=O)c1ncn2c1[C@@H]1CCCN1C(=O)c1cc(OC)ccc1-2 | 89.7 | 70.3 | 11.1 | 2.15 | > 400 | > 400 | > 400 | – | – | – | – |
| [2H]C([2H])([2H])Oc1ccc2c(c1)C(=O)N1CCC[C@H]1c1c(C(=O)OC)ncn1-2 | 92.9 | 85.9 | 16.3 | 4.75 | > 400 | > 400 | > 400 | Toxic | – | – | – |
| [2H]C([2H])([2H])Oc1ccc2c(c1)C(=O)N1CCC[C@H]1c1c(C(=O)N(C)C)ncn1-2 | 96.3 | 83.1 | 13.3 | 24.7 | > 400 | > 400 | > 400 | Non-Toxic | – | – | – |
| COc1ccc2c(c1)C(=O)N1CCC[C@H]1c1c(C(=O)SC(C)(C)C)ncn1-2 | – | – | – | – | 18.8 | > 100 | > 100 | – | Insoluble | Insoluble | – |
| CCSC(=O)c1ncn2c1[C@@H]1CCCN1C(=O)c1cc(OC)ccc1-2 | – | – | – | – | > 100 | > 100 | > 100 | – | Insoluble | Insoluble | – |
| CCOC(=O)c1ncn2c1[C@@H]1CCCN1C(=O)c1cc(O)ccc1-2 | 91.7 | 91.1 | 11 | 9 | > 400 | > 400 | > 400 | Non-Toxic | – | – | – |
| [2H]C([2H])([2H])Oc1ccc2c(c1)C(=O)N1CCC[C@H]1c1c(C(=O)SCC)ncn1-2 | – | – | – | – | > 100 | > 100 | > 100 | – | Insoluble | Insoluble | – |
| [2H]C([2H])([2H])Oc1ccc2c(c1)C(=O)N1CCC[C@H]1c1c(C(=O)NC(C)(C)C)ncn1-2 | 95.6 | 9.4 | 7.15 | – | > 200 | > 400 | > 400 | Toxic | – | – | 21.5 |
| CNC(=O)c1ncn2c1[C@@H]1CCCN1C(=O)c1cc(OC)ccc1-2 | 93.8 | 54.3 | 16.3 | 1.08 | > 100 | > 400 | > 400 | Toxic | – | – | – |
| [2H]C([2H])([2H])Oc1ccc2c(c1)C(=O)N1CCC[C@H]1c1c(C(=O)NC)ncn1-2 | 94.9 | 56.8 | 23.9 | 1.29 | > 100 | > 400 | > 400 | – | – | – | – |
| [2H]C([2H])([2H])Oc1ccc2c(c1)C(=O)N1CCC[C@H]1c1c(C(=O)NCC)ncn1-2 | 93.5 | 94.8 | 21.3 | 4.55 | > 400 | > 400 | > 400 | Non-Toxic | – | – | – |
| COc1ccc2c(c1)C(=O)N1CCC[C@H]1c1c(C(=O)O)ncn1-2 | 56.1 | 52.9 | 1.33 | 1.22 | > 400 | > 400 | > 400 | – | – | – | – |
| [2H]C([2H])([2H])Oc1ccc2c(c1)C(=O)N1CCC[C@H]1c1c(C(=O)O)ncn1-2 | 84.6 | 84.6 | 5.6 | 4.71 | > 400 | > 400 | > 400 | Non-Toxic | – | – | – |
